Assay results: ChEMBL document CHEMBL5058577, “EUbOPEN Chemogenomics Library 2 (Multiplex)” (2022)

System: U2OS
Assay: Multiplex assay against U2OS
Type: toxicity, cell-based
Conditions: human
Outline: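 Compound was added to live cells that had been stained at seeding with Hoechst33342, BioTracker Green Microtubule Cytoskeleton Dye, MitoTracker Red and Annexin V Alexa Fluor 680, and imaging followed on a CQ1 microscope at 37°C and 5% CO2. CellPathfinder machine-learning gating divided cells into Hoechst high-intensity objects or normal cells, normal cells into healthy, pyknosed or fragmented nuclei, and pyknosed cells into mitotic or apoptotic. Tubulin, mitochondrial-mass and membrane-permeability phenotypes are per cents of healthy-nucleus cells.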

[1] = 12 h, 1 µM, compound concentration 1 uM, replicate 1
[2] = 12 h, 1 µM, compound concentration 1 uM, replicate 2
[3] = 12 h, 10 µM, compound concentration 10 uM, replicate 1
[4] = 12 h, 10 µM, compound concentration 10 uM, replicate 2
[5] = 24 h, 1 µM, compound concentration 1 uM, replicate 1
[6] = 24 h, 1 µM, compound concentration 1 uM, replicate 2
[7] = 24 h, 10 µM, compound concentration 10 uM, replicate 1
[8] = 24 h, 10 µM, compound concentration 10 uM, replicate 2
[9] = 48 h, 1 µM, compound concentration 1 uM, replicate 1
[10] = 48 h, 1 µM, compound concentration 1 uM, replicate 2
[11] = 48 h, 10 µM, compound concentration 10 uM, replicate 1
[12] = 48 h, 10 µM, compound concentration 10 uM, replicate 2

For CCCCC1=NC2(CCCC2)C(=O)N1Cc1ccc(-c2ccccc2-c2nnn[nH]2)cc1 [IRBESARTAN], the “Population Apoptotic (%)” value [1] was 83%, the “Population Fragmented Nuclei (%)” value [1] was 25% and the “Population Healthy Nuclei (%)” value [1] was 66%. The “Population Hoechst High Intensity Objects (%)” value [1] was 2%, the “Population Membrane Permeable-Phenotype (%)” value [1] was 5% and the “Population Mitochondria Different-Phenotype (%)” value [1] was 1%. For the same molecule, the “Population Mitotic Cells (%)” value [1] was 16%, the “Population Normal (%)” value [1] was 97% and the “Population Pyknosed Nuclei (%)” value [1] was 7%. The “Population Tubulin-Different-Phenotype (%)” value [1] was 1%, the “Total Cell Count” value [1] was 233 and the “Population Apoptotic (%)” value [2] was 77%. The “Population Fragmented Nuclei (%)” value [2] was 9%, the “Population Healthy Nuclei (%)” value [2] was 82% and the “Population Hoechst High Intensity Objects (%)” value [2] was 0%. The “Population Membrane Permeable-Phenotype (%)” value [2] was 11%, the “Population Mitotic Cells (%)” value [2] was 22% and the “Population Normal (%)” value [2] was 99%. For the same molecule, the “Population Tubulin-Different-Phenotype (%)” value [2] was 8%, the “Total Cell Count” value [2] was 124 and the “Population Apoptotic (%)” value [3] was 91%. The “Population Fragmented Nuclei (%)” value [3] was 22%, the “Population Healthy Nuclei (%)” value [3] was 68% and the “Population Hoechst High Intensity Objects (%)” value [3] was 2%. The “Population Membrane Permeable-Phenotype (%)” value [3] was 4%, the “Population Mitochondria Different-Phenotype (%)” value [3] was 3% and the “Population Mitotic Cells (%)” value [3] was 8%. The “Population Normal (%)” value [3] was 97%, the “Population Pyknosed Nuclei (%)” value [3] was 9% and the “Population Tubulin-Different-Phenotype (%)” value [3] was 2%. For the same molecule, the “Total Cell Count” value [3] was 254, the “Population Apoptotic (%)” value [4] was 100% and the “Population Fragmented Nuclei (%)” value [4] was 18%. For the same molecule, the “Population Healthy Nuclei (%)” value [4] was 74%, the “Population Hoechst High Intensity Objects (%)” value [4] was 0% and the “Population Membrane Permeable-Phenotype (%)” value [4] was 8%. For the same molecule, the “Population Mitochondria Different-Phenotype (%)” value [4] was 6%, the “Population Mitotic Cells (%)” value [4] was 0% and the “Population Normal (%)” value [4] was 100%. The “Population Pyknosed Nuclei (%)” value [4] was 8%, the “Population Tubulin-Different-Phenotype (%)” value [4] was 8% and the “Total Cell Count” value [4] was 100. For the same molecule, the “Population Apoptotic (%)” value [5] was 70%, the “Population Fragmented Nuclei (%)” value [5] was 23% and the “Population Healthy Nuclei (%)” value [5] was 69%. For the same molecule, the “Population Hoechst High Intensity Objects (%)” value [5] was 3%, the “Population Membrane Permeable-Phenotype (%)” value [5] was 6% and the “Population Mitochondria Different-Phenotype (%)” value [5] was 3%. The “Population Mitotic Cells (%)” value [5] was 29%, the “Population Normal (%)” value [5] was 96% and the “Population Pyknosed Nuclei (%)” value [5] was 7%. The “Population Tubulin-Different-Phenotype (%)” value [5] was 3%, the “Total Cell Count” value [5] was 241 and the “Population Apoptotic (%)” value [6] was 66%. For the same molecule, the “Population Fragmented Nuclei (%)” value [6] was 12%, the “Population Healthy Nuclei (%)” value [6] was 76% and the “Population Hoechst High Intensity Objects (%)” value [6] was 2%. The “Population Membrane Permeable-Phenotype (%)” value [6] was 9%, the “Population Mitochondria Different-Phenotype (%)” value [6] was 2% and the “Population Mitotic Cells (%)” value [6] was 33%. The “Population Normal (%)” value [6] was 97%, the “Population Pyknosed Nuclei (%)” value [6] was 10% and the “Population Tubulin-Different-Phenotype (%)” value [6] was 4%. For the same molecule, the “Total Cell Count” value [6] was 142, the “Population Apoptotic (%)” value [7] was 96% and the “Population Fragmented Nuclei (%)” value [7] was 18%. The “Population Healthy Nuclei (%)” value [7] was 73%, the “Population Hoechst High Intensity Objects (%)” value [7] was 2% and the “Population Membrane Permeable-Phenotype (%)” value [7] was 6%. For the same molecule, the “Population Mitochondria Different-Phenotype (%)” value [7] was 3%, the “Population Mitotic Cells (%)” value [7] was 4% and the “Population Normal (%)” value [7] was 97%. The “Population Pyknosed Nuclei (%)” value [7] was 8%, the “Population Tubulin-Different-Phenotype (%)” value [7] was 4% and the “Total Cell Count” value [7] was 301. For the same molecule, the “Population Apoptotic (%)” value [8] was 91%, the “Population Healthy Nuclei (%)” value [8] was 72% and the “Population Hoechst High Intensity Objects (%)” value [8] was 0%. For the same molecule, the “Population Membrane Permeable-Phenotype (%)” value [8] was 7%, the “Population Mitotic Cells (%)” value [8] was 8% and the “Population Normal (%)” value [8] was 99%. The “Population Tubulin-Different-Phenotype (%)” value [8] was 3%, the “Total Cell Count” value [8] was 135 and the “Population Apoptotic (%)” value [9] was 97%. For the same molecule, the “Population Fragmented Nuclei (%)” value [9] was 18%, the “Population Healthy Nuclei (%)” value [9] was 71% and the “Population Hoechst High Intensity Objects (%)” value [9] was 2%. For the same molecule, the “Population Membrane Permeable-Phenotype (%)” value [9] was 5%, the “Population Mitochondria Different-Phenotype (%)” value [9] was 2% and the “Population Mitotic Cells (%)” value [9] was 2%. The “Population Normal (%)” value [9] was 97%, the “Population Pyknosed Nuclei (%)” value [9] was 10% and the “Population Tubulin-Different-Phenotype (%)” value [9] was 2%. The “Total Cell Count” value [9] was 357, the “Population Apoptotic (%)” value [10] was 94% and the “Population Fragmented Nuclei (%)” value [10] was 14%. The “Population Healthy Nuclei (%)” value [10] was 76%, the “Population Hoechst High Intensity Objects (%)” value [10] was 4% and the “Population Membrane Permeable-Phenotype (%)” value [10] was 6%. The “Population Mitochondria Different-Phenotype (%)” value [10] was 1%, the “Population Mitotic Cells (%)” value [10] was 5% and the “Population Normal (%)” value [10] was 95%. The “Population Pyknosed Nuclei (%)” value [10] was 9%, the “Total Cell Count” value [10] was 198 and the “Population Apoptotic (%)” value [11] was 89%. For the same molecule, the “Population Fragmented Nuclei (%)” value [11] was 14%, the “Population Healthy Nuclei (%)” value [11] was 75% and the “Population Hoechst High Intensity Objects (%)” value [11] was 3%. The “Population Membrane Permeable-Phenotype (%)” value [11] was 7%, the “Population Mitochondria Different-Phenotype (%)” value [11] was 3% and the “Population Mitotic Cells (%)” value [11] was 10%. For the same molecule, the “Population Normal (%)” value [11] was 96%, the “Population Pyknosed Nuclei (%)” value [11] was 9% and the “Population Tubulin-Different-Phenotype (%)” value [11] was 3%. For the same molecule, the “Total Cell Count” value [11] was 419, the “Population Apoptotic (%)” value [12] was 94% and the “Population Fragmented Nuclei (%)” value [12] was 16%. The “Population Healthy Nuclei (%)” value [12] was 72%, the “Population Hoechst High Intensity Objects (%)” value [12] was 4% and the “Population Membrane Permeable-Phenotype (%)” value [12] was 9%. The “Population Mitochondria Different-Phenotype (%)” value [12] was 7%, the “Population Mitotic Cells (%)” value [12] was 5% and the “Population Normal (%)” value [12] was 95%. The “Population Pyknosed Nuclei (%)” value [12] was 10%, the “Population Tubulin-Different-Phenotype (%)” value [12] was 7% and the “Total Cell Count” value [12] was 175.
